Results: publication PMC2900318 (Bioorganic & medicinal chemistry letters, 2009)
Values after ≈ are worked out from the molar mass of the structure shown. Values belong to the molecule of their own block, whether it stands above or below them.

Assays:
human sEH [1] = target: T1, human sEH (Homo sapiens, UniProt P34913); details: statement in words; cited from earlier work
T1 sequence (P34913 1-555): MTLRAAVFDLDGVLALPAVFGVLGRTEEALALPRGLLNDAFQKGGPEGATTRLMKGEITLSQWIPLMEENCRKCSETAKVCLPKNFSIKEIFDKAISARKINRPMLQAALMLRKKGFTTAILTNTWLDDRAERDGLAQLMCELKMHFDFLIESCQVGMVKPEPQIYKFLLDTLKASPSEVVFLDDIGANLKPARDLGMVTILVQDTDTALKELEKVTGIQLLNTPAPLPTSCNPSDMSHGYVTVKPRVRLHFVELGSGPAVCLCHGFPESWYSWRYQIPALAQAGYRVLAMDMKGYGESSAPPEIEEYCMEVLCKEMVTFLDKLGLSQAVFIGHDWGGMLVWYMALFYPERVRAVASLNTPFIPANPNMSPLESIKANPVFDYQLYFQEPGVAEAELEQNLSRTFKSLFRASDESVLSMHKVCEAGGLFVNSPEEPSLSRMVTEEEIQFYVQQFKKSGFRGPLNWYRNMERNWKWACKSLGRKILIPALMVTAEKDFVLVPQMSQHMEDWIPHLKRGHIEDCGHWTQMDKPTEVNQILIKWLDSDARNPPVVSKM

human sEH [2] = target: T1, human sEH; assay: Inhibition of human sEH, kinetic fluorescent assay; type: biochemical; details: for Fold better inhibitory activity against sEH: salicylic acids vs benzoic acids 14 and 15, respectively
[3] = In vitro stability with human liver S9 incubation with or without NADPH; type: in vitro ADME; details: for Parent compound remaining after the reaction / Level of the corresponding acid metabolite: human hepatic S9, 60 min; for Parent compound remaining after the reaction: with or without NADPH; for Level of the corresponding acid metabolite: metabolites 15 and 27, respectively
Chemical stability = type: physicochemical; details: 40 mM NaOH; 22 °C
Outline: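 The test compound was incubated in alkaline solution (40 mM NaOH) at 22 °C. Hydrolysis was followed over time as conversion to the corresponding phenol.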

[4] = Octanol/buffer partition, experimental logP; type: physicochemical; details: for Concentration in octanol: buffer saturated 1-octanol vs 0.1 M sodium phosphate buffer (pH 7.4); for Concentration in buffer: 0.1 M sodium phosphate buffer (pH 7.4) vs buffer saturated 1-octanol
Solubility in water = type: physicochemical
[5] = Blood levels after oral administration to dog; type: in vivo; details: oral gavage 0.3 mg/kg in tri-olein rich oil
Outline: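 Dogs received the test compound as a single oral gavage dose of 0.3 mg/kg in tri-olein rich oil. Blood concentrations were followed over time to give concentration–time profiles.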

COX-2 = target: T2, COX-2 (Homo sapiens, UniProt P35354); assay: COX-2 fluorescent inhibitor screening assay kit; type: biochemical; details: at 10 μM
T2 sequence (P35354 18-604): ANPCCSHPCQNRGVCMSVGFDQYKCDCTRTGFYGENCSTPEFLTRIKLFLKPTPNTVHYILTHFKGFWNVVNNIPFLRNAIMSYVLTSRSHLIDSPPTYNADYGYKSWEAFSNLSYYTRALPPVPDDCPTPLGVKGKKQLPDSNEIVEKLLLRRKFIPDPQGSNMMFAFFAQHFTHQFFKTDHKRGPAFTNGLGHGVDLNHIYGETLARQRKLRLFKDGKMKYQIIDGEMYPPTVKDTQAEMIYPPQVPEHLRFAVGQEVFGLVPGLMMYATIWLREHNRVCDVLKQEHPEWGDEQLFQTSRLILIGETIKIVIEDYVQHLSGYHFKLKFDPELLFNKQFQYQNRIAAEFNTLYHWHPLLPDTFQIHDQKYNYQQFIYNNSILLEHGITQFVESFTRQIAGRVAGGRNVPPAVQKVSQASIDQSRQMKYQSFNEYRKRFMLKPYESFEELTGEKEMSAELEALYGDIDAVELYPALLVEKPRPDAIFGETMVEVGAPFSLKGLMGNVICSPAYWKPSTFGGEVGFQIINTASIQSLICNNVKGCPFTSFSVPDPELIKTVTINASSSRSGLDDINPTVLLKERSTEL

COX-1 = target: T3, COX-1 (Ovis aries, UniProt P05979); assay: COX-1 fluorescent inhibitor screening assay kit; type: biochemical; details: at 10 μM
T3 sequence (P05979 25-600): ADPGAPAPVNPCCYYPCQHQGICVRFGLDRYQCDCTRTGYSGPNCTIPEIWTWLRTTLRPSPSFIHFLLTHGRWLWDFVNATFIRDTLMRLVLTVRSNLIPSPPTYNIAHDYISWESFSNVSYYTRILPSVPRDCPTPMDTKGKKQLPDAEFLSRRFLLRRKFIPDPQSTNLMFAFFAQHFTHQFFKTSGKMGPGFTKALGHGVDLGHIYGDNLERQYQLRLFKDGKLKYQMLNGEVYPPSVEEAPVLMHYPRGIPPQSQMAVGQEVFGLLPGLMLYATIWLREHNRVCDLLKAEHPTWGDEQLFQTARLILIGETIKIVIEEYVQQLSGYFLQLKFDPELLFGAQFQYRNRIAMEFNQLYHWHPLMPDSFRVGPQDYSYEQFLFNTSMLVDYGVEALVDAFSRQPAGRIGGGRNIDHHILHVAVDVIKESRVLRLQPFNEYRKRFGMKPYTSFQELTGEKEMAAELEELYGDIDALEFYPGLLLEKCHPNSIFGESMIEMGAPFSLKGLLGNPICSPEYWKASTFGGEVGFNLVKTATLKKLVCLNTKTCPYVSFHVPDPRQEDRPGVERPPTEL

Structure (SMILES): O=C(NC12CC3CC(CC(C3)C1)C2)NC12CC3CC(CC(C3)C1)C2 [N,N′-bisadamantyl urea]
- Inhibition towards sEH (human sEH [1]): strong inhibition

Structure (SMILES): O=C(Nc1ccc(C(=O)O)cc1)NC12CC3CC(CC(C3)C1)C2 [Compound 15]
- Fold less active towards sEH (human sEH [2]; vs un-substituted phenyl 1 or the corresponding ester 13): 83 fold

Structure (SMILES): CC(=O)Oc1ccc(NC(=O)NC23CC4CC(CC(C4)C2)C3)cc1 [Compound 10]
- Hydrolysis to the corresponding phenol 4 ([3]; human hepatic S9, in an hour): hydrolyzed completely
- Time to complete conversion to the corresponding phenol 4 (Chemical stability): less than 15 min

Structure (SMILES): O=C(Nc1cccc(C(=O)N2CCC(N3CCOCC3)CC2)c1)NC12CC3CC(CC(C3)C1)C2 [Compound 17]
- Concentration in octanol [4]: 2720 µM
- solubility (Solubility in water; sodium phosphate buffer, pH 7.4): 10000 µg/mL (≈ 21.4 mM)

Structure (SMILES): COC(=O)c1ccc(NC(=O)NC23CC4CC(CC(C4)C2)C3)cc1O [Compound 28]
- Blood concentration [5]: higher than that of the classical sEH inhibitor AUDA
- Concentration in buffer [4]: <0.3 µM
- Concentration in octanol [4]: 3886 µM
- Inhibition of COX-2 (COX-2): not able to show any inhibition
- Parent compound remaining after the reaction [3]: ≥ 90%
- Level of the corresponding acid metabolite [3]: below the limit of detection
- IC50 (human sEH [2]): ~3 nM
- Inhibition of COX-1 (COX-1): not able to show any inhibition

Structure (SMILES): COC(=O)c1ccc(NC(=O)NC23CC4CC(CC(C4)C2)C3)cc1 [Compound 13]
- Concentration in buffer [4]: <0.3 µM
- Concentration in octanol [4]: 2445 µM
- Parent compound remaining after the reaction [3]: ≥ 90%
- Level of the corresponding acid metabolite [3]: below the limit of detection

Structure (SMILES): COC(=O)c1cc(NC(=O)NC23CC4CC(CC(C4)C2)C3)ccc1O [Compound 26]
- Fold increase in metabolic stability ([3]; human liver S9, compared to 12): 10 fold

Other lines, results leading:

- Blood concentration [5]: no 27 was detected
- Concentration in buffer [4]: 39 µM
- Concentration in octanol [4]: 1641 µM
- Fold better inhibitory activity against sEH (human sEH [2]): 20 fold
- Fold more soluble in water (Solubility in water; compared to 17 (so in the source)): 20 fold
Structure (SMILES): O=C(Nc1ccc(C(=O)O)c(O)c1)NC12CC3CC(CC(C3)C1)C2 [Compound 27]

- Fold reduction of inhibitory potency against human sEH (human sEH [2]; ortho hydroxy vs non-functionalized compound 1 / meta, para isomers): roughly 10 fold
Structure (SMILES): O=C(Nc1ccccc1O)NC12CC3CC(CC(C3)C1)C2 [Compound 2]

- Fold better inhibitory activity against sEH (human sEH [2]): 3 fold
Structure (SMILES): O=C(Nc1ccc(O)c(C(=O)O)c1)NC12CC3CC(CC(C3)C1)C2 [Compound 25]

- Parent compound remaining after the reaction [3]: 30%
- Time to complete conversion to the corresponding phenol 4 (Chemical stability): less than 15 min
Structure (SMILES): O=C(Nc1ccc(OC(=O)c2ccccc2)cc1)NC12CC3CC(CC(C3)C1)C2 [Compound 11]
